Results reported in ChEMBL document CHEMBL1149444, “Discovery of imidazo[1,2-b][1,2,4]triazines as GABA(A) alpha2/3 subtype selective agonists for the treatment of anxiety” (J Med Chem, 2006).
pKi: −log10 of the molar value. The source made the active and inactive calls. The calls are words filed in the database; no cut-off is given here.

Tests used:
Rattus norvegicus [1] = assay: Sedation in rat chain pulling assay upto 10 mg/kg, po; type: functional, organism-based; set-up: dose 10 mg/kg
In short: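 Rat chain-pulling assay for sedation. Mean response rate recorded over a 60 min trial starting immediately after oral dosing up to 10 mg/kg. n = 11-12 per group. Significance versus vehicle at p < 0.01.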

[2] = Plasma clearance in rat at 1 mg/kg, iv or 1 mg/kg, po; type: ADME, organism-based
In short: (§1)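 Rat pharmacokinetics after dosing at 1 mg/kg iv and 1 mg/kg po. Plasma clearance in mL/min/kg, half-life in h and volume of distribution in L/kg.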

[3] = Volume of distribution in dog at 1 mg/kg, iv or 1 mg/kg, po; type: ADME, organism-based, Canis lupus familiaris; details: in vivo, read-out: Vdss
In short: (§2)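 Pharmacokinetics in rat, dog or rhesus after 1 mg/kg iv and 1 mg/kg po dosing. Plasma clearance (mL/min/kg), half-life (h), volume of distribution (L/kg) and oral bioavailability (%) were derived.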

[4] = target: T1, GABA-A receptor; alpha-2/beta-3/gamma-2 (Homo sapiens, UniProt P18507+P28472+P47869); assay: Displacement of [3H] Ro15-1788 from recombinant human GABAA alpha2 receptor plus beta-3-gamma-2 expressed in L(tk-) cells; type: cell-based
T1 sequence (P18507 whole entry): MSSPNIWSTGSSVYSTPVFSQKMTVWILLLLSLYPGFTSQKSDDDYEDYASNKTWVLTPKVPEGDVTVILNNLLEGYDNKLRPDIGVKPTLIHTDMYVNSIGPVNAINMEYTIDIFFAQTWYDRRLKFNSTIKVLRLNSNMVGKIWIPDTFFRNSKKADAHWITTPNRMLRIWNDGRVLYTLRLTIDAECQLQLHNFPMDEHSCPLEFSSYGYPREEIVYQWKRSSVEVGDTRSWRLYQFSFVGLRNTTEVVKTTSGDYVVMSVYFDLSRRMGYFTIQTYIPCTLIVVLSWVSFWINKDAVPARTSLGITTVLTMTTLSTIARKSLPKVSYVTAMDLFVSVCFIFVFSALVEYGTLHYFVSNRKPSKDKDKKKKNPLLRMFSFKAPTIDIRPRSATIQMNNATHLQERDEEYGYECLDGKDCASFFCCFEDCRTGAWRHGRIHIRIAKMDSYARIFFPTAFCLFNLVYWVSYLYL
T1 sequence (P28472 whole entry): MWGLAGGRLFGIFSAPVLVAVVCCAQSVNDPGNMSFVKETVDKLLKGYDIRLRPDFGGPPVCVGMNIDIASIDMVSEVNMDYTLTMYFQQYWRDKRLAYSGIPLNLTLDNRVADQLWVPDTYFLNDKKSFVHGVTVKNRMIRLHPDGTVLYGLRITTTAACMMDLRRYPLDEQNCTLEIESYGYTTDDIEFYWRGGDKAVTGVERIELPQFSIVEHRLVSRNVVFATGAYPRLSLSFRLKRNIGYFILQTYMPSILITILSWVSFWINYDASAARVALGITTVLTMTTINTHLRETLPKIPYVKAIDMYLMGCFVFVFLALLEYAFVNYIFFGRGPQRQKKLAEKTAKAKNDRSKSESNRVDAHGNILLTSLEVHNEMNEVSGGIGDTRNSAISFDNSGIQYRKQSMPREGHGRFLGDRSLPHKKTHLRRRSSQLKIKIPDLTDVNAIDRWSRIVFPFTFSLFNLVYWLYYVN
T1 sequence (P47869 whole entry): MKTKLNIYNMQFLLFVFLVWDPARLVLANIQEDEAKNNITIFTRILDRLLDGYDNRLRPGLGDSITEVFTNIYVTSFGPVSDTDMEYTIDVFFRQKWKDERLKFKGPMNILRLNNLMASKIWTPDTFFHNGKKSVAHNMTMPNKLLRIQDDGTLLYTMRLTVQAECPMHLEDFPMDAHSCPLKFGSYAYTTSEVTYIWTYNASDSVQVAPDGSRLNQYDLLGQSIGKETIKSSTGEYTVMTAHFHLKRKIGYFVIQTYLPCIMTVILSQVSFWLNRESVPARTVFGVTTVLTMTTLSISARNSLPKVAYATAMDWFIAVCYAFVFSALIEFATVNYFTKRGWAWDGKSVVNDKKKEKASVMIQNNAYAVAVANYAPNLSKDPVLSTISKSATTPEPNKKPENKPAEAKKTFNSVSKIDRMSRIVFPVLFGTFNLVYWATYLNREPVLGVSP

[5] = Oral bioavailability in dog at 1 mg/kg, iv or 1 mg/kg, po; type: ADME, organism-based, Canis lupus familiaris; details: in vivo; in short: as §2
[6] = target: T2, GABA-A receptor; alpha-3/beta-3/gamma-2 (Homo sapiens, UniProt P18507+P28472+P34903); assay: Displacement of [3H]Ro 15-1788 from recombinant human GABAA alpha3 receptor plus beta-3-gamma-2 expressed in L(tk-) cells; type: cell-based
T2 sequence (P18507 whole entry): T1 sequence (P18507 whole entry)
T2 sequence (P28472 whole entry): T1 sequence (P28472 whole entry)
T2 sequence (P34903 whole entry): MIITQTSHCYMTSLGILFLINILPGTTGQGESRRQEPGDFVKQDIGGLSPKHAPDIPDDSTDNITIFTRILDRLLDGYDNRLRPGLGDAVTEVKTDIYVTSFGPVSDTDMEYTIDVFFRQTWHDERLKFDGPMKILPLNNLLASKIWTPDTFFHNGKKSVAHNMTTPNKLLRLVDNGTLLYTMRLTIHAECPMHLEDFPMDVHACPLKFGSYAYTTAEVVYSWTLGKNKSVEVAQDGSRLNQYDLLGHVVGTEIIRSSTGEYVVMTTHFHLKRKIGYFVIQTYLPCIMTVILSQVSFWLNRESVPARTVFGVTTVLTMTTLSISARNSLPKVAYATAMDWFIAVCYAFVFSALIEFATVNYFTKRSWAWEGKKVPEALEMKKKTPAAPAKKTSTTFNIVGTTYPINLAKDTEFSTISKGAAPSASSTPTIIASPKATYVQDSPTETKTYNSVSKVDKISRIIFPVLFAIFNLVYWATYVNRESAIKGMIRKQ
In short: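 Inhibition of [3H]Ro15-1788 binding to human recombinant GABAA receptors stably expressed in L(tk-) cells, alpha subunit combined with beta3 and gamma2. Six to eight test concentrations spaced in half-log units. Ki reported as geometric mean of n = 2-12.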

Rattus norvegicus [7] = assay: Activity in rat elevated plus maze assay at 1 mg/kg, po; type: functional, organism-based; set-up: dose 1 mg/kg
In short: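 Rats given test compound orally 30 min before a 5 min elevated plus maze session; vehicle 0.5% methyl cellulose po. Read-out is time on open arms as percentage of total time. n = 18 per group. Significance versus vehicle at p < 0.05.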

[8] = Plasma clearance in rhesus at 1 mg/kg, iv or 1 mg/kg, po; type: ADME, organism-based, Macaca mulatta; details: rhesus monkey; in short: as §2
[9] = Half life in rat at 1 mg/kg, […] 1 mg/kg, po; type: ADME, organism-based; details: in vivo; in short: as §1
[10] = target: GABA-A receptor; alpha-3/beta-3/gamma-2 (Homo sapiens) (UniProt P18507+P28472+P34903); assay: Efficacy against recombinant human GABAA alpha3 receptor plus beta-3-gamma-2 expressed in L(tk-) cells by whole cell patch clamp method relative to chlordiazepoxide; type: functional, cell-based
In short: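 Whole-cell patch clamp on L(tk-) cells stably expressing the receptor (alpha plus beta3gamma2). GABA applied at an EC20-equivalent concentration. Modulation of the current measured with increasing test concentrations. Efficacy expressed relative to the maximal chlordiazepoxide response (set at 1.00) or as a percentage.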

With `CC(C)(O)c1cnn2c(-c3ccc(F)c(-c4c(F)cccc4C#N)c3)cnc2n1` the Activity (Rattus norvegicus [1]) was “inactive”, the clearance [2] was 2.4 mL/min/kg and the Vd [3] was 1.9 L/kg. It also gave a pKi [4] of 8.74, a bioavailability [5] of 22% and a pKi [6] of 8.70. For the same compound, the Activity (Rattus norvegicus [7]) was “Active”, the clearance [8] was 5.8 mL/min/kg and the half-life [9] was 11 h. The Efficacy [10] was 50%.
